# Laboratory results: ChEMBL document CHEMBL2385051, “Facile synthesis of new imidazo[1,2-a]pyridines carrying 1,2,3-triazoles via click chemistry and their antiepileptic studies” (Bioorg Med Chem Lett, 2013)
# Active and inactive are the calls of the source. The rule behind the calls is not given here.
# Key:
# Mus musculus [1] = experiment: Anticonvulsant activity in NMRI mouse assessed as protection against subcutaneous pentylene tetrazole-induced seizure at 20 to 100 mg/kg, ip after 0.5 hrs; type: functional, organism-based
# Outline: (§1)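 Mice received 20, 40 and 100 mg/kg test doses. Seizures were induced by electrical shock (MES) or PTZ injection (scPTZ) at 0.5 and 4 h after dosing. The value recorded is the minimal dose protecting more than 50% of mice against seizure.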
# Mus musculus [2] = experiment: Neurotoxicity in NMRI mouse assessed as minimal motor impairment at 20 to 100 mg/kg, ip after 0.5 hrs by rotarod test; type: toxicity, organism-based; set-up: dose 20-100 mg/kg, route intraperitoneal; conditions: in vivo
# Outline: (§2)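 Rotarod motor-impairment test in mice given 20, 40 and 100 mg/kg doses, read 0.5 and 4 h after administration. The value recorded is the minimal dose producing toxicity in more than 50% of mice.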
# Mus musculus [3] = experiment: Anticonvulsant activity in ip dosed NMRI mouse assessed as dose required to cause protection against subcutaneous pentylene tetrazole-induced seizure after 4 hrs; type: functional; conditions: read-out: MED; outline: as §1
# Mus musculus [4] = experiment: Neurotoxicity in NMRI mouse assessed as minimal motor impairment at 20 to 100 mg/kg, ip after 4 hrs by rotarod test; type: toxicity, organism-based; set-up: dose 20-100 mg/kg, route intraperitoneal; conditions: in vivo; outline: as §2
# Mus musculus [5] = experiment: Anticonvulsant activity in NMRI mouse assessed as protection against maximal electroshock-induced seizures at 20 to 100 mg/kg, ip after 4 hrs; type: functional, organism-based; outline: as §1
# Mus musculus [6] = experiment: Anticonvulsant activity in NMRI mouse assessed as protection against maximal electroshock-induced seizures at 20 to 100 mg/kg, ip after 0.5 hrs; type: functional, organism-based; outline: as §1
# Mus musculus [7] = experiment: Anticonvulsant activity in ip dosed NMRI mouse assessed as dose required to cause protection against maximal electroshock-induced seizures after 4 hrs; type: functional; conditions: read-out: MED; outline: as §1
# Mus musculus [8] = experiment: Anticonvulsant activity in ip dosed NMRI mouse assessed as dose required to cause protection against subcutaneous pentylene tetrazole-induced seizure after 0.5 hrs; type: functional; conditions: read-out: MED; outline: as §1
# Mus musculus [9] = experiment: Anticonvulsant activity in ip dosed NMRI mouse assessed as dose required to cause protection against maximal electroshock-induced seizures after 0.5 hrs; type: functional; conditions: read-out: MED; outline: as §1
# Mus musculus [10] = experiment: Anticonvulsant activity in NMRI mouse assessed as protection against subcutaneous pentylene tetrazole-induced seizure at 20 to 100 mg/kg, ip after 4 hrs; type: functional, organism-based; outline: as §1
# [11] = Neurotoxicity in ip dosed NMRI mouse assessed as dose required to cause minimal motor impairment after 4 hrs by rotarod test; type: toxicity, organism-based; conditions: in vivo, read-out: MTC50; outline: as §2
SMILES,Activity (Mus musculus [1]),Activity (Mus musculus [2]),minimal effective dose (Mus musculus [3]) [mg/kg],Activity (Mus musculus [4]),Activity (Mus musculus [5]),Activity (Mus musculus [6]),minimal effective dose (Mus musculus [7]) [mg/kg],minimal effective dose (Mus musculus [8]) [mg/kg],minimal effective dose (Mus musculus [9]) [mg/kg],Activity (Mus musculus [10]),TD50 at 4 h [11] [mg/kg]
Cc1cccn2c(/C=N/O)c(-c3ccc(F)cc3)nc12,inactive,Non-toxic,40,Non-toxic,inactive,inactive,–,–,–,–,–
C#CCO/N=C/c1c(-c2ccc(C)cc2)nc2ccc(Br)cn12,–,Non-toxic,40,Non-toxic,–,inactive,20,20,–,–,–
COc1ccc(Cn2cc(CO/N=C/c3c(-c4ccccc4)nc4c(C)cccn34)nn2)cc1,–,Non-toxic,100,Non-toxic,–,inactive,40,40,–,–,–
Cc1cccn2c(/C=N/OCc3cn(Cc4ccc(C#N)cc4)nn3)c(-c3ccccc3)nc12,inactive,Non-toxic,40,Non-toxic,inactive,inactive,–,–,–,–,–
N#Cc1ccc(Cn2cc(CO/N=C/c3c(-c4ccccc4)nc4ccc(Br)cn34)nn2)cc1,–,Non-toxic,20,Non-toxic,–,inactive,100,20,–,–,–
O=C1NC(=O)C(c2ccccc2)(c2ccccc2)N1 [PHENYTOIN],–,–,–,–,–,–,20,–,20,–,–
O/N=C/c1c(-c2ccccc2)nc2ccc(Br)cn12,inactive,Non-toxic,–,Non-toxic,inactive,inactive,–,–,–,inactive,–
Cc1ccc(Cn2cc(CO/N=C/c3c(-c4ccc(C)cc4)nc4ccc(Br)cn34)nn2)cc1,–,Non-toxic,100,Non-toxic,inactive,inactive,–,40,–,–,–
Cc1ccc(-c2nc3ccc(Br)cn3c2/C=N/O)cc1,–,Non-toxic,20,Non-toxic,–,inactive,100,20,–,–,–
Cc1ccc(-c2nc3c(C)cccn3c2/C=N/OCc2cn(Cc3ccc(C#N)cc3)nn2)cc1,inactive,Non-toxic,100,–,inactive,inactive,–,–,–,–,100
CN1C(=O)CN=C(c2ccccc2)c2cc(Cl)ccc21 [DIAZEPAM],–,Non-toxic,20,Non-toxic,–,–,–,20,–,–,–
Cc1ccc(-c2nc3c(C)cccn3c2/C=N/O)cc1,–,Non-toxic,40,Non-toxic,–,inactive,40,20,–,–,–
Cc1ccc(Cn2cc(CO/N=C/c3c(-c4ccccc4)nc4ccc(Br)cn34)nn2)cc1,inactive,Non-toxic,–,Non-toxic,inactive,inactive,–,–,–,inactive,–
COc1ccc(Cn2cc(CO/N=C/c3c(-c4ccc(F)cc4)nc4ccc(Br)cn34)nn2)cc1,inactive,Non-toxic,–,Non-toxic,inactive,inactive,–,–,–,inactive,–
COc1ccc(Cn2cc(CO/N=C/c3c(-c4ccc(F)cc4)nc4c(C)cccn34)nn2)cc1,–,Non-toxic,40,Non-toxic,inactive,inactive,–,40,–,–,–
Cc1ccc(Cn2cc(CO/N=C/c3c(-c4ccc(F)cc4)nc4ccc(Br)cn34)nn2)cc1,inactive,Non-toxic,100,Non-toxic,inactive,inactive,–,–,–,–,–
Cc1ccc(Cn2cc(CO/N=C/c3c(-c4ccccc4)nc4c(C)cccn34)nn2)cc1,inactive,Non-toxic,–,Non-toxic,inactive,inactive,–,–,–,inactive,–

SMILES,Activity (Mus musculus [1]),Activity (Mus musculus [2]),minimal effective dose (Mus musculus [3]) [mg/kg],Activity (Mus musculus [4]),Activity (Mus musculus [5]),Activity (Mus musculus [6]),minimal effective dose (Mus musculus [7]) [mg/kg],minimal effective dose (Mus musculus [8]) [mg/kg],minimal effective dose (Mus musculus [9]) [mg/kg],Activity (Mus musculus [10]),TD50 at 4 h [11] [mg/kg]
O=[N+]([O-])c1ccc(Cn2cc(CO/N=C/c3c(-c4ccccc4)nc4ccc(Br)cn34)nn2)cc1,–,Non-toxic,40,Non-toxic,–,inactive,40,20,–,–,–
COc1ccc(Cn2cc(CO/N=C/c3c(-c4ccccc4)nc4ccc(Br)cn34)nn2)cc1,inactive,Non-toxic,40,Non-toxic,inactive,inactive,–,–,–,–,–
Cc1cccn2c(/C=N/OCc3cn(Cc4ccc([N+](=O)[O-])cc4)nn3)c(-c3ccccc3)nc12,inactive,Non-toxic,–,Non-toxic,inactive,inactive,–,–,–,inactive,–
C#CCO/N=C/c1c(-c2ccc(F)cc2)nc2ccc(Br)cn12,–,Non-toxic,–,Non-toxic,inactive,inactive,–,40,–,inactive,–
Cc1cccn2c(/C=N/O)c(-c3ccccc3)nc12,inactive,Non-toxic,–,Non-toxic,inactive,inactive,–,–,–,inactive,–
Cc1ccc(Cn2cc(CO/N=C/c3c(-c4ccc(F)cc4)nc4c(C)cccn34)nn2)cc1,inactive,Non-toxic,40,Non-toxic,inactive,inactive,–,–,–,–,–
C#CCO/N=C/c1c(-c2ccccc2)nc2c(C)cccn12,inactive,Non-toxic,100,Non-toxic,inactive,inactive,–,–,–,–,–
N#Cc1ccc(Cn2cc(CO/N=C/c3c(-c4ccc(F)cc4)nc4ccc(Br)cn34)nn2)cc1,inactive,Non-toxic,100,–,–,inactive,100,–,–,–,100
Cc1ccc(Cn2cc(CO/N=C/c3c(-c4ccc(C)cc4)nc4c(C)cccn34)nn2)cc1,inactive,Non-toxic,–,Non-toxic,inactive,inactive,–,–,–,inactive,–
O=[N+]([O-])c1ccc(Cn2cc(CO/N=C/c3c(-c4ccc(F)cc4)nc4ccc(Br)cn34)nn2)cc1,–,Non-toxic,100,–,–,inactive,100,40,–,–,100
COc1ccc(Cn2cc(CO/N=C/c3c(-c4ccc(C)cc4)nc4ccc(Br)cn34)nn2)cc1,inactive,Non-toxic,40,Non-toxic,inactive,inactive,–,–,–,–,–
C#CCO/N=C/c1c(-c2ccc(F)cc2)nc2c(C)cccn12,inactive,Non-toxic,100,Non-toxic,inactive,inactive,–,–,–,–,–
O/N=C/c1c(-c2ccc(F)cc2)nc2ccc(Br)cn12,–,Non-toxic,40,Non-toxic,inactive,inactive,–,40,–,–,–
C#CCO/N=C/c1c(-c2ccccc2)nc2ccc(Br)cn12,inactive,Non-toxic,–,Non-toxic,inactive,inactive,–,–,–,inactive,–
Cc1ccc(-c2nc3ccc(Br)cn3c2/C=N/OCc2cn(Cc3ccc(C#N)cc3)nn2)cc1,–,Non-toxic,40,Non-toxic,inactive,inactive,–,40,–,–,–
COc1ccc(Cn2cc(CO/N=C/c3c(-c4ccc(C)cc4)nc4c(C)cccn34)nn2)cc1,–,Non-toxic,100,Non-toxic,–,inactive,100,40,–,–,–
